Source: ChEMBL document CHEMBL2331438, “An efficient domino reaction in ionic liquid: synthesis and biological evaluation of some pyrano- and thiopyrano-fused heterocycles” (2013)
≈ marks a conversion by molar mass, not a printed value.

Assays:
Salmonella typhi = assay: Antibacterial activity against Salmonella typhi MTCC 98 after 24 hrs by broth microdilution method; assay type: functional, Salmonella enterica subsp. enterica serovar Typhi; conditions: Salmonella enterica, MTCC 98, 24 h
Vibrio cholerae = assay: Antibacterial activity against Vibrio cholerae MTCC 3906 after 24 hrs by broth microdilution method; assay type: functional; conditions: MTCC 3906, 24 h
Streptococcus pneumoniae = assay: Antibacterial activity against Streptococcus pneumoniae MTCC 1936 after 24 hrs by broth microdilution method; assay type: functional; conditions: MTCC 1936, 24 h
Escherichia coli = assay: Antibacterial activity against Escherichia coli MTCC 443 after 24 hrs by broth microdilution method; assay type: functional; conditions: MTCC 443, 24 h
[1] = Antioxidant activity assessed as ascorbic acid equivalent ferric ion reducing activity per 100 gram at 200 ug/ml by FRAP assay; assay type: functional
[2] = test system: Mycobacterium tuberculosis; assay: Antimycobacterial activity against Mycobacterium tuberculosis H37Rv at 250 ug/ml; assay type: functional
Method in brief: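 M. tuberculosis H37Rv tested on L.J. (Löwenstein–Jensen) medium.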

Candida albicans = assay: Antifungal activity against Candida albicans MTCC 227 after 48 hrs by broth microdilution method; assay type: functional
Bacillus subtilis = assay: Antibacterial activity against Bacillus subtilis MTCC 441 after 24 hrs by broth microdilution method; assay type: functional; conditions: MTCC 441, 24 h
Clostridium tetani = assay: Antibacterial activity against Clostridium tetani MTCC 449 after 24 hrs by broth microdilution method; assay type: functional; conditions: MTCC 449, 24 h
Aspergillus fumigatus = assay: Antifungal activity against Aspergillus fumigatus MTCC 3008 after 48 hrs by broth microdilution method; assay type: functional

Compound | MIC (Salmonella typhi) | MIC (Vibrio cholerae) | MIC (Streptococcus pneumoniae) | MIC (Escherichia coli) | Activity [1] | inhibition at 250 µg/mL [2] | MIC (Candida albicans; MTCC 227, 48 h) | MIC (Bacillus subtilis) | MIC (Clostridium tetani) | MIC (Aspergillus fumigatus; MTCC 3008, 48 h) | MIC (Candida albicans) | MIC (Aspergillus fumigatus)
Cc1nn(-c2ccc(Cl)c(Cl)c2)c2c1[C@@H]1c3c(ccc4c(C)cc(=O)oc34)OC[C@@H]1C(C)(C)O2 | 250 mg/L (≈ 503 µM) | 125 mg/L (≈ 251 µM) | 250 mg/L (≈ 503 µM) | 200 mg/L (≈ 402 µM) | 150 mmol | 70% | 200 mg/L (≈ 402 µM) | 250 mg/L (≈ 503 µM) | 250 mg/L (≈ 503 µM) | 500 mg/L (≈ 1010 µM) |  | 
NYSTATIN |  |  |  |  |  |  |  |  |  |  | 100 mg/L | 100 mg/L
c1ccc(-c2nn(-c3ccccc3)c3c2[C@@H]2c4cc5ccccc5nc4SC[C@@H]2CO3)cc1 | 250 mg/L (≈ 559 µM) | 250 mg/L (≈ 559 µM) | 250 mg/L (≈ 559 µM) | 100 mg/L (≈ 223 µM) | 105 mmol | 40% | 500 mg/L (≈ 1120 µM) | 200 mg/L (≈ 447 µM) | 250 mg/L (≈ 559 µM) | 250 mg/L (≈ 559 µM) |  | 
Cc1nn(-c2ccccc2)c2c1[C@@H]1c3cc4cccc(C)c4nc3SC[C@@H]1C(C)(C)O2 (single isomer, unassigned) | 100 mg/L (≈ 234 µM) | 125 mg/L (≈ 292 µM) | 100 mg/L (≈ 234 µM) | 200 mg/L (≈ 468 µM) | 83.5 mmol | 49% | > 1000 mg/L | 250 mg/L (≈ 585 µM) | 100 mg/L (≈ 234 µM) | 1000 mg/L (≈ 2340 µM) |  | 
Cc1nn(-c2ccccc2)c2c1[C@@H]1c3c(ccc4c(C)cc(=O)oc34)OC[C@@H]1CO2 | 200 mg/L (≈ 499 µM) | 250 mg/L (≈ 624 µM) | 250 mg/L (≈ 624 µM) | 250 mg/L (≈ 624 µM) | 120 mmol | 65% | > 1000 mg/L | 500 mg/L (≈ 1250 µM) | 250 mg/L (≈ 624 µM) | > 1000 mg/L |  | 
Cc1nn(-c2cccc(Cl)c2)c2c1[C@@H]1c3cc4cccc(C)c4nc3SC[C@@H]1CO2 | 500 mg/L (≈ 1150 µM) | 200 mg/L (≈ 461 µM) | 250 mg/L (≈ 576 µM) | 250 mg/L (≈ 576 µM) | 125 mmol | 82% | 1000 mg/L (≈ 2300 µM) | 250 mg/L (≈ 576 µM) | 200 mg/L (≈ 461 µM) | 200 mg/L (≈ 461 µM) |  | 
Cc1ccc(-n2nc(C)c3c2OC(C)(C)[C@H]2COc4ccc5c(C)cc(=O)oc5c4[C@@H]32)cc1 | 250 mg/L (≈ 565 µM) | 500 mg/L (≈ 1130 µM) | 100 mg/L (≈ 226 µM) | 100 mg/L (≈ 226 µM) | 240 mmol | 32% | 250 mg/L (≈ 565 µM) | 250 mg/L (≈ 565 µM) | 250 mg/L (≈ 565 µM) | 250 mg/L (≈ 565 µM) |  | 
Cc1cc(=O)oc2c3c(ccc12)OC[C@H]1[C@@H]3c2c(-c3ccccc3)nn(-c3ccccc3)c2OC1(C)C | 100 mg/L (≈ 204 µM) | 125 mg/L (≈ 255 µM) | 125 mg/L (≈ 255 µM) | 125 mg/L (≈ 255 µM) | 160 mmol | 80% | 1000 mg/L (≈ 2040 µM) | 200 mg/L (≈ 408 µM) | 100 mg/L (≈ 204 µM) | > 1000 mg/L |  | 
Cc1nn(-c2cc(Cl)ccc2Cl)c2c1[C@@H]1c3c(ccc4c(C)cc(=O)oc34)OC[C@@H]1C(C)(C)O2 |  |  | 100 mg/L (≈ 201 µM) | 100 mg/L (≈ 201 µM) | 187 mmol |  | 500 mg/L (≈ 1010 µM) | 100 mg/L (≈ 201 µM) |  | 500 mg/L (≈ 1010 µM) |  | 
Cc1nn(-c2ccccc2)c2c1[C@@H]1c3cc4cccc(C)c4nc3SC[C@@H]1CO2 | 200 mg/L (≈ 501 µM) | 250 mg/L (≈ 626 µM) | 250 mg/L (≈ 626 µM) | 250 mg/L (≈ 626 µM) | 160 mmol | 38% | 1000 mg/L (≈ 2500 µM) | 100 mg/L (≈ 250 µM) | 200 mg/L (≈ 501 µM) | 250 mg/L (≈ 626 µM) |  | 
Cc1nn(-c2ccc([N+](=O)[O-])cc2)c2c1[C@@H]1c3cc4cccc(C)c4nc3SC[C@@H]1CO2 | 62.5 mg/L (≈ 141 µM) | 250 mg/L (≈ 562 µM) | 200 mg/L (≈ 450 µM) | 100 mg/L (≈ 225 µM) | 49.8 mmol | 20% | > 1000 mg/L | 250 mg/L (≈ 562 µM) | 200 mg/L (≈ 450 µM) | > 1000 mg/L |  | 
Cc1ccc(-n2nc(C)c3c2OC(C)(C)[C@H]2CSc4nc5c(C)cccc5cc4[C@@H]32)cc1 (single isomer, unassigned) | 125 mg/L (≈ 283 µM) | 200 mg/L (≈ 453 µM) | 100 mg/L (≈ 226 µM) | 125 mg/L (≈ 283 µM) | 161 mmol | 91% | 250 mg/L (≈ 566 µM) | 100 mg/L (≈ 226 µM) | 200 mg/L (≈ 453 µM) | 500 mg/L (≈ 1130 µM) |  | 
Cc1nn(-c2cc(Cl)ccc2Cl)c2c1[C@@H]1c3cc4ccccc4nc3SC[C@@H]1CO2 |  |  | 200 mg/L (≈ 440 µM) | 250 mg/L (≈ 550 µM) | 158 mmol |  | 500 mg/L (≈ 1100 µM) | 100 mg/L (≈ 220 µM) |  | > 1000 mg/L |  | 
COC1=CC(=O)C[C@@H](C)[C@]12Oc1c(Cl)c(OC)cc(OC)c1C2=O [GRISEOFULVIN] |  |  |  |  |  |  | 500 mg/L (≈ 1420 µM) |  |  | 100 mg/L (≈ 283 µM) |  | 
O=C(N[C@H](CO)[C@H](O)c1ccc([N+](=O)[O-])cc1)C(Cl)Cl [CHLORAMPHENICOL] | 50 mg/L (≈ 155 µM) | 50 mg/L (≈ 155 µM) | 50 mg/L (≈ 155 µM) | 50 mg/L (≈ 155 µM) |  |  |  | 50 mg/L (≈ 155 µM) | 50 mg/L (≈ 155 µM) |  |  | 
